Data set [1] deals with Mus musculus. In words: Cardiotoxicity in BALB/C nude mouse xenografted with human MDA-MB-231 cells assessed as change in left ventricular internal diastole dimension at 12 umol/kg, iv administered starting on day 5 measured after day 22 by echocardiography. The format is toxicity, organism-based. The conditions noted are these: in vivo. In outline: (§1)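 Same MDA-MB-231 xenograft mice, given daily iv doses in 5% HS15 from day 5. After 22 days of dosing, transthoracic echocardiography with a 21 MHz transducer under 1.5% isoflurane, supine. M-mode images taken from the parasternal short-axis view at the papillary muscle; IVSd, IVSs, LVIDd and LVIDs derived, n = 6.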

The subject of another data set is MDA-MB-231. In words: Antiproliferative activity against human MDA-MB-231 cells transfected with pCMV6 incubated for 48 hrs by MTT assay. Particulars: MDA-MB-231, 48 h. The format is functional, cell-based. In a few lines:
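Cells grown in DMEM with 10% FBS and 1% penicillin-streptomycin at 37 °C, 5% CO2; 10% heat-inactivated FBS used during cytotoxicity testing to exclude serum FAP activity. Viability read by MTT; IC50 as mean ± SEM of at least three independent experiments. Transfected lines were made from MDA-MB-231 with human FAPα plasmid or empty pCMV6-Entry vector and checked by Western blot at 48 h.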

Data set [2] deals with Mus musculus. The data set can be described thus: Cardiotoxicity in BALB/C nude mouse xenografted with human MDA-MB-231 cells assessed as change in left ventricular internal systole dimension at 12 umol/kg, iv administered starting on day 5 measured after day 22 by echocardiography. Particulars: in vivo. The format is toxicity, organism-based. In a few lines: as §1
Data set [3] can be described thus: Safety index, ratio of test compound LD50 to arenobufagin LD50 for Kunming mouse. The format is ADME. Particulars: in vivo. In a few lines:
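LD50 from single-dose iv acute toxicity in Kunming mice (five dose levels per compound, n = 10 per group, 14-day observation), calculated by Bliss method; ratio taken against arenobufagin LD50.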

For `C[C@]12CC[C@H](OC(=O)[C@H](Cc3c[nH]c4ccccc34)NC(=O)[C@@H]3CCCN3C(=O)CNC(=O)OCc3ccccc3)C[C@H]1CC[C@@H]1[C@@H]2[C@H](O)C(=O)[C@]2(C)[C@@H](c3ccc(=O)oc3)CC[C@]12O`, the Activity result in the data set on Mus musculus [1] and with Mus musculus [2] was “Non-Toxic” in each case. The compound also had an IC50 in the data set with MDA-MB-231 of 24 nM. Further, the selectivity ratio in data set [3] worked out at 6.5.

Source of the values: ChEMBL document CHEMBL4038302, “Fibroblast Activation Protein α Activated Tripeptide Bufadienolide Antitumor Prodrug with Reduced Cardiotoxicity” (J Med Chem, 2017).
